Here are results for two compounds from ChEMBL document CHEMBL1155242, “Radiolabeled 5-iodo-3'-O-(17beta-succinyl-5alpha-androstan-3-one)-2'-deoxyuridine and its 5'-monophosphate for imaging and therapy of androgen receptor-positive cancers: synthesis and biological evaluation” (J Med Chem, 2009).

Data set [1] deals with T1, Sex hormone-binding globulin (Oryctolagus cuniculus, UniProt P15196).
T1 sequence (P15196 whole entry): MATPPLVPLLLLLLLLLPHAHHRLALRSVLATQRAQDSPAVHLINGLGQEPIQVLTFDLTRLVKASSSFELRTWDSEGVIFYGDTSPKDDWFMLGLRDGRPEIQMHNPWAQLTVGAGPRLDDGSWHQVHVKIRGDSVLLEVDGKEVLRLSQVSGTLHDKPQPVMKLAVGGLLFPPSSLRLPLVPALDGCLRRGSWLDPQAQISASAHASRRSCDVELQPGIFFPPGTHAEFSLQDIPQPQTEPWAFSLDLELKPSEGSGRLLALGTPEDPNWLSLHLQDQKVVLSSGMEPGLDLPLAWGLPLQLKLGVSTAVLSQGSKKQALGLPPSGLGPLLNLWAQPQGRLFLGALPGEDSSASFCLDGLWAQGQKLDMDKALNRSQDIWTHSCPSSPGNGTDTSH
Nature of the data set: Binding affinity to rabbit sex hormone binding globulin at 10 to 20 uCi/mL after 60 mins by size-exclusion HPLC analysis. The data set is classed as ADME. The conditions noted are these: 1 h. An outline of the steps: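 Radioligand incubated 60 min in rabbit serum; size-exclusion HPLC as for SHBG binding (phosphate/Na2SO4 pH 6.8, then CH3CN gradient) for SHBG-bound peak, with extracts run on C18 for intact compound.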
A general note: SEC sorts molecules by how far they enter the pores of the column.

A further data set deals with Serum. Briefly: Stability in human serum assessed as half life at 10 to 20 uCi/mL by size-exclusion HPLC analysis. The data set is classed as ADME, cell-free. An outline of the steps: (§1)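 The compound was incubated with rabbit or human serum at ambient temperature, and aliquots were taken at 1, 5 and 24 h. Aliquots were run on size-exclusion HPLC (TSK3000; 0.1 M potassium phosphate/0.1 M Na2SO4, pH 6.8, then an acetonitrile gradient). Extracts were run on C18 reversed-phase HPLC (water/acetonitrile with 0.07% TFA). Half-lives came from a monoexponential fit.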

The nature of data set [2]: Stability in rabbit serum assessed as half life at 10 to 20 uCi/mL by reversed phase HPLC analysis. The data set is classed as ADME, cell-free, Oryctolagus cuniculus. An outline of the steps:
as §1

The nature of data set [3]: Stability in human OVCAR-3 cells expressing androgen receptor assessed as assessed as compound degradation at 0.01 to 5 uCi/mL up to 24 hrs by silica gel instant thin layer chromatography. The conditions noted are these: read-out: Activity. The data set is classed as ADME, cell-based.
A short description of data set [4]: Biodistribution in nonadherent tumors in stomach of athymic NCr mouse xenografted with human OVCAR-3 cells at 45 uCi, ip after 72 hrs by gamma counting. The conditions noted are these: in vivo. It counts as ADME, organism-based. An outline of the steps: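 Athymic NCr-nu/nu mice with ip OVCAR-3; 45 μCi given ip without prior SSKI. Whole-body planar imaging at 72 h with region-of-interest analysis as percent of whole-body activity; peritoneal lavage cells and ascites counted.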
In general terms: A xenograft is tissue or cells of one species grown in another, often human tumour cells in immunodeficient mice.

Data set [5] can be described thus: Ratio of drug level in tumor to liver in athymic NCr mouse xenografted with human OVCAR-3 cells at 180 uCi, ip administered 9 days after tumor implantation as six fractionated doses every 4 days measured after 1.5 hrs by gamma counting. The data set is classed as ADME, organism-based. The conditions noted are these: in vivo.
Data set [6] is described as follows: Ratio of drug level in tumor to blood in athymic NCr mouse xenografted with human OVCAR-3 cells at 180 uCi, ip administered 9 days after tumor implantation as six fractionated doses every 4 days measured after 24 hrs by gamma counting. It counts as ADME, organism-based. The conditions noted are these: tumour.
Data set [7] is described as follows: Ratio of drug level in tumor to blood in athymic NCr mouse xenografted with human OVCAR-3 cells at 180 uCi, ip administered 9 days after tumor implantation as six fractionated doses every 4 days measured after 48 hrs by gamma counting. The data set is classed as ADME, organism-based. The conditions noted are these: tumour.
Data set [8] is described as follows: Ratio of drug level in tumor to kidney in athymic NCr mouse xenografted with human OVCAR-3 cells at 180 uCi, ip administered 9 days after tumor implantation as six fractionated doses every 4 days measured after 48 hrs by gamma counting. It counts as ADME, organism-based. The conditions noted are these: in vivo.
Data set [9] is described as follows: Ratio of drug level in tumor to liver in athymic NCr mouse xenografted with human OVCAR-3 cells at 180 uCi, ip administered 9 days after tumor implantation as six fractionated doses every 4 days measured after 48 hrs by gamma counting. It counts as ADME, organism-based. The conditions noted are these: in vivo.
Another data set concerns Mus musculus. Briefly: Toxicity in ip dosed athymic NCr mouse assessed as change in body weight measured after 21 days. The data set is classed as organism-based. The conditions noted are these: in vivo, 504 h.
In data set [10] the target is T2, Sex hormone-binding globulin (Homo sapiens, UniProt P04278).
T2 sequence (P04278 whole entry): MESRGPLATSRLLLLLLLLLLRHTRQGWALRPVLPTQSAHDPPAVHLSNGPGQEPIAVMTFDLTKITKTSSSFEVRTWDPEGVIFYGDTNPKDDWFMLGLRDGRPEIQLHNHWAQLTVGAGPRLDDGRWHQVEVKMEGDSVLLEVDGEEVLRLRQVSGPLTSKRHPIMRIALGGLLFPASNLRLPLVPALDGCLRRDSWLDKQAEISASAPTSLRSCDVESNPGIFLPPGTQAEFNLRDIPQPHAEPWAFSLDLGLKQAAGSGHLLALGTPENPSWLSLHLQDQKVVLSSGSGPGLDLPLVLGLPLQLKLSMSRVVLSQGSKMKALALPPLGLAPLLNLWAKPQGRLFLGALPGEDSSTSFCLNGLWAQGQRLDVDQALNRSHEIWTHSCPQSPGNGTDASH
Nature of the data set: Binding affinity to human sex hormone binding globulin at 20 uCi after 60 mins by size-exclusion HPLC analysis. It counts as ADME. The conditions noted are these: 1 h. In short, it runs like this: (§2)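 Radioligand incubated 60 min with purified human SHBG or with human, rabbit or mouse serum. Size-exclusion HPLC (TSK3000): 0.1 M potassium phosphate/0.1 M Na2SO4 1:1 pH 6.8 for 20 min, then 0–40% CH3CN over 20 min, held 30 min, 0.7 mL/min.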

Data set [11] has as its target T1, Sex hormone-binding globulin. Briefly: Binding affinity to rabbit sex hormone binding globulin at 20 uCi after 60 mins by size-exclusion HPLC analysis. It counts as ADME. The conditions noted are these: 1 h. In short, it runs like this:
as §2

For data set [12] the target is unchanged. Briefly: Binding affinity to rabbit sex hormone binding globulin at 20 uCi after 60 mins by reversed phase HPLC analysis. It counts as ADME. The conditions noted are these: 1 h.
The subject of data set [13] is OVCAR-3. Briefly: Cellular uptake in human OVCAR-3 cells expressing androgen receptor at 1.75 uCi/mL. The data set is classed as ADME, cell-based. The conditions noted are these: TDE = time-dependent effect. An outline of the steps: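 NIH:OVCAR-3 cells in complete RPMI-1640 exposed to the radioligand for 24 h (concentration series) or at 1.75 μCi/mL for set times; medium then replaced and cells cultured further 24–48 h; whole-cell and DNA uptake in cpm/cell.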

The next data set relates to LNCaP. Nature of the data set: Cellular uptake in nonproliferating human LNCAP cells expressing androgen receptor after 48 hrs by gamma counting in presence of 1 uM DHT relative to uptake in absence of DHT. The data set is classed as ADME, cell-based.
The test system of data set [14] is OVCAR-3. Briefly: Antitumor activity against human OVCAR-3 cells xenografted in athymic NCr mouse assessed as tumor burden in peritoneum at 0.25 mCi, ip administered 31 days after tumor implantation as single bolus dose measured 55 days after implantation by gamma counting in presence of SHBG (Rvb= 4.1 +/- 0.6 g). The data set is classed as functional.
The nature of data set [15]: Biodistribution in tumor of athymic NCr mouse xenografted with human OVCAR-3 cells assessed per gram of tissue at an average 39.5 uCi/dose, ip administered 9 days after tumor implantation as six fractionated doses every 4 days measured after 2 weeks of last dose by gamma counting. The conditions noted are these: in vivo, 336 h. The data set is classed as ADME, organism-based, Neoplasm. In short, it runs like this: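 OVCAR-3-bearing and healthy athymic mice given fractionated ip doses on the six-dose every-4-days schedule; tissues, tumor and lavaged cells γ-counted at necropsy, %ID/g; DNA-bound 125I in cells measured as cpm/cell.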

As to `C[C@]12CCC(=O)C[C@@H]1CC[C@@H]1[C@@H]2CC[C@]2(C)[C@@H](OC(=O)CCC(=O)O[C@H]3C[C@H](n4cc([125I])c(=O)[nH]c4=O)O[C@@H]3CO)CC[C@@H]12`, the Activity entry is listed as “Active” in [1] and “Non-toxic” in the data set with Mus musculus. Moreover, the t1/2 with Serum came to 14.7 h; in [2] it was 5.7 h. Besides, the metabolised at 24 h in data set [3] turned out to be 1.1%. The same compound had a Drug uptake in data set [4] of 3.4%. The Ratio in data set [5] worked out at 1.4; in [6], 64.7; in [7] it was 36.5; in [8], 61.8; in data set [9] it was 34.4.

Turning to `C[C@]12CCC(=O)C[C@@H]1CC[C@@H]1[C@@H]2CC[C@]2(C)[C@@H](OC(=O)CCC(=O)O[C@H]3C[C@H](n4cc([125I])c(=O)[nH]c4=O)O[C@@H]3COP(=O)(O)O)CC[C@@H]12`, the Activity result is reported as “Active” in [10], “Active” in data set [11], “Active” in data set [12] and 3.1 g with OVCAR-3 [14]. The figures for the Drug uptake result (in the data set with OVCAR-3 [13]; in the data set with LNCaP; in [15]) were “tde”, 30% and 2.892 %ID, respectively.
